Consider 2 compounds from paper PMC3972754 (European biophysics journal : EBJ, 2013).

The target of experiment [1] is T1, cPAH (phenylalanine hydroxylase from Chromobacterium violaceum) (Chromobacterium violaceum, UniProt P30967, F258A). Put plainly: biochemical.
Experiment [2] has as its target T2, cPAH (phenylalanine hydroxylase from Chromobacterium violaceum) (Chromobacterium violaceum, UniProt P30967, Y155A). The experiment in a line: biochemical.
In experiment [3] the target is T3, cPAH (phenylalanine hydroxylase from Chromobacterium violaceum) (Chromobacterium violaceum, UniProt P30967, S203P). The experiment in a line: biochemical.
Experiment [4] addresses T4, cPAH (phenylalanine hydroxylase from Chromobacterium violaceum) (Chromobacterium violaceum, UniProt P30967).
T4 sequence (P30967 1-297): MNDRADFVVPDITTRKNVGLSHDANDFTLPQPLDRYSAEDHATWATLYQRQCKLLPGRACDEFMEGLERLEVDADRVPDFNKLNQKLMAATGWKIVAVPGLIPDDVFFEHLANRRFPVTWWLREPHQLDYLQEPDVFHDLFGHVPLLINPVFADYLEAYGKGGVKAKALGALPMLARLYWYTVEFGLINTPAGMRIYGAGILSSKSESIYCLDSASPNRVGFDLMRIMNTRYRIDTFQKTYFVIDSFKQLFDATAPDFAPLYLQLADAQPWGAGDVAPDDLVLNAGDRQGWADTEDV
Put plainly: ITC. It counts as binding. The method, boiled down:
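Untagged or GST-cleaved C. violaceum cPAH (WT or point mutants), dialysed overnight against 50 mM HEPES pH 7.4. Amino-acid ligand (1–10 mM) titrated into 50–100 µM protein over 18 × 2 µL injections. Buffer-only reference subtracted; one-site fit; duplicates. Anaerobic variant (argon, 25 °C): apo enzyme reconstituted with 0.5–1.0 mol ferrous ammonium sulfate per mol PAH, plus 200 µM pterin cofactor, equilibrated 15 min.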

Experiment [5] addresses T5, cPAH (phenylalanine hydroxylase from Chromobacterium violaceum) (Chromobacterium violaceum, UniProt P30967, T254A). Put plainly: biochemical.
Experiment [6] addresses T2, cPAH (phenylalanine hydroxylase from Chromobacterium violaceum). The experiment in a line: biochemical. The source holds these as a separate data set.
For experiment [7], the target named is T5, cPAH (phenylalanine hydroxylase from Chromobacterium violaceum). The experiment in a line: biochemical. This is another data set of the same source.
For experiment [8], the target named is T4, cPAH (phenylalanine hydroxylase from Chromobacterium violaceum). The experiment in a line: tyrosine formation at […] nm, initial rates. It counts as biochemical. The following applies: 20 °C, 0.1 M Na-HEPES pH 7.4, O2 saturated, FeSO4, 350 µM DMPH4.
For experiment [9], the target named is T1, cPAH (phenylalanine hydroxylase from Chromobacterium violaceum). Put plainly: biochemical. This is another data set of the same source.
Experiment [10] concerns the target T3, cPAH (phenylalanine hydroxylase from Chromobacterium violaceum). Put plainly: biochemical. The source holds these as a separate data set.
Experiment [11] deals with T4, cPAH (phenylalanine hydroxylase from Chromobacterium violaceum). The experiment in a line: ITC, one-site model. It counts as binding. (In general: In ITC the heat of successive injections is recorded.)

Each structure is given as a SMILES string. Structures can show the parent of a compound that is named as a salt. Where two headings read alike, the source gives them in different places.

For orientation: Kd means a measure of binding affinity in units of concentration. Take `C[C@H](O)[C@H](O)[C@H]1CNc2nc(N)[nH]c(=O)c2N1` [BH4, (6R)-5,6,7,8-tetrahydrobiopterin dihydrochloride]: the Kd is 29.3 ± 1.6 µM in experiment [1]; 16.2 ± 0.7 µM in experiment [2]; 35.2 ± 3.3 µM in [3]; 23.5 ± 1.6 µM in experiment [4]; 43.6 ± 4.2 µM in experiment [5].
Broadly, the Km is the substrate concentration at which the rate is half of its maximum. For the compound `N[C@@H](Cc1ccccc1)C(=O)O` [phenylalanine], the Kd in experiment [6] came out at 559 ± 30 µM; in [7] it was 376 ± 10 µM; in [9], 775 ± 44 µM; in experiment [10], 7 ± 0.3 µM; in experiment [11], 24 ± 1.1 µM. In experiment [8], the Km amounted to 244 ± 40.8 µM.
